Results: paper PMC6923798 (Bioorganic chemistry, 2018)

Legend:
HCT-116 = assay: NCI in vitro five dose anticancer assay; format: cell-based, human
A498 = assay: NCI in vitro five dose anticancer assay; format: cell-based, human
K-562 cell line = assay: NCI in vitro one dose anticancer assay; format: cell-based; settings: Homo sapiens, K562, 48 h, read-out: % growth inhibition
Outline: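 NCI protocol. Test compound added once at 10−5 M to ~60 human tumour lines from nine subpanels. Incubated 48 h at 37 °C, 5% CO2, 95% air, 100% relative humidity. Endpoint by sulforhodamine B protein staining with spectrophotometric absorbance. Growth of treated cells reported as percent of untreated cells.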

SF-295 = assay: NCI in vitro five dose anticancer assay; format: cell-based, human
TK-10 = assay: NCI in vitro five dose anticancer assay; format: cell-based, human
c-Src = c-Src (Homo sapiens, UniProt P12931); assay: Src kinase assay; format: biochemical
Sequence of c-Src (P12931 whole entry): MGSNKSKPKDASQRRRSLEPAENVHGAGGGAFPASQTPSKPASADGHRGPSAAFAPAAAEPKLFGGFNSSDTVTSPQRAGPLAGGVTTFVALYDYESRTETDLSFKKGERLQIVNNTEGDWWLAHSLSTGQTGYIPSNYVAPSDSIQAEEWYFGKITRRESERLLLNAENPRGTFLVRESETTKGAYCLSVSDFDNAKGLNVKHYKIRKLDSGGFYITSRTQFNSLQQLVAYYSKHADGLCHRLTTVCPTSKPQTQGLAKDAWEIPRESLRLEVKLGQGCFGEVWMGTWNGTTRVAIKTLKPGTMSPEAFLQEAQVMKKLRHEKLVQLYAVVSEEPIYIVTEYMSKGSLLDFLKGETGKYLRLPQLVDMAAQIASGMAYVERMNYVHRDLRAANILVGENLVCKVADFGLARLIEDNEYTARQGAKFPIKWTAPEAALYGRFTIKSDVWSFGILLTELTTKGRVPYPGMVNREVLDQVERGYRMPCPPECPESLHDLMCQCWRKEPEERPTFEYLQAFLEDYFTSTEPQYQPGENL

ACHN = assay: NCI in vitro five dose anticancer assay; format: cell-based, human; settings: 48 h
MALME-3M = assay: NCI in vitro five dose anticancer assay; format: cell-based, human; settings: 48 h

COc1ccc(C=CC(=O)c2ccc(NC(=O)CSc3nnc(-c4cc(OC)c(OC)c(OC)c4)o3)cc2)cc1 [Compound 8v, N-(4-(3-(4-Methoxyphenyl)acryloyl)phenyl)-2-((5-(3,4,5-trimethoxy-phenyl)-1,3,4-oxadiazol-2-yl)thio)acetamide]
TGI (HCT-116; HCT-116, Colon Cancer, five dose, 48 h, SRB): 1.94 µM
GI50 (HCT-116; Homo sapiens, HCT-116, 48 h): 500 nM
TGI (A498; A498, Renal Cancer, five dose, 48 h, SRB): 23.60 µM
GI50 (A498; Homo sapiens, A498, 48 h): 11 µM
inhibition at 10 µM (K-562 cell line): 35.8 to 152%
GI50 (SF-295; Homo sapiens, SF-295, 48 h): 1770 nM
TGI (SF-295; SF-295, CNS cancer, five dose, 48 h, SRB): 3.35 µM
GI50 (TK-10; Homo sapiens, TK-10, 48 h): 1520 nM
TGI (TK-10; TK-10, Renal Cancer, five dose, 48 h, SRB): 3.03 µM
IC50 (c-Src): 960 ± 200 nM
GI50 (ACHN; Homo sapiens): 1720 nM
TGI (ACHN; Renal Cancer, five dose, SRB): 3.22 µM
GI50 (MALME-3M; Homo sapiens, Malme-3M): 1680 nM
TGI (MALME-3M; MALME-3M, Melanoma, five dose, SRB): 3.45 µM
